Test results published in ChEMBL document CHEMBL4373640, “Synthesis and antitumor activity of aza-brazilan derivatives containing imidazolium salt pharmacophores” (Medchemcomm, 2019).
pIC50: −log10 of the molar value.

Tests used:
[1] = Induction of apoptosis in human SMMC-7221 cells assessed as late apoptotic cells at 1 uM after 48 hrs by AnnexinV-FITC/propidium iodide staining based FACSCalibur flow cytometry analysis (reference value: 7.7 %); type: functional
[2] = Induction of apoptosis in human SMMC-7221 cells assessed as viable cells at 2 uM after 48 hrs by AnnexinV-FITC/propidium iodide staining based FACSCalibur flow cytometry analysis (reference value: 89.8 %); type: functional; conditions: SMMC-7221, 48 h, read-out: Activity
[3] = Induction of apoptosis in human SMMC-7221 cells assessed as late apoptotic cells at 0.5 uM after 48 hrs by AnnexinV-FITC/propidium iodide staining based FACSCalibur flow cytometry analysis (reference value: 7.7 %); type: functional
[4] = Induction of apoptosis in human SMMC-7221 cells assessed as early apoptotic cells at 8 uM after 48 hrs by AnnexinV-FITC/propidium iodide staining based FACSCalibur flow cytometry analysis (reference value: 0.106 %); type: functional
[5] = system: MCF7; assay: Cytotoxicity against human MCF7 cells assessed as reduction in cell viability after 48 hrs by MTS assay; type: functional, cell-based; conditions: MCF7, 48 h
In short: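 Cells (5 × 10^3 per well) were plated 12 h before treatment, then exposed continuously to compound for 48 h. MTS was added, with 1–4 h incubation at 37 °C and OD read at 490 nm. IC50 is the concentration cutting OD by 50% versus untreated cells, taken from dose–response curves. Values are the mean of three independent determinations.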

[6] = Induction of apoptosis in human SMMC-7221 cells assessed as viable cells at 8 uM after 48 hrs by AnnexinV-FITC/propidium iodide staining based FACSCalibur flow cytometry analysis (reference value: 89.8 %); type: functional; conditions: SMMC-7221, 48 h, read-out: Activity
[7] = Induction of apoptosis in human SMMC-7221 cells assessed as early apoptotic cells at 0.5 uM after 48 hrs by AnnexinV-FITC/propidium iodide staining based FACSCalibur flow cytometry analysis (reference value: 0.106 %); type: functional
[8] = Cell cycle arrest in human SMMC-7221 cells assessed as accumulation at G2/M phase at 1 uM after 24 hrs by propidium iodide/RNase A staining based FACSCalibur flow cytometry analysis (reference value: 8.21 +/- 0.38 %); type: functional
[9] = Cell cycle arrest in human SMMC-7221 cells assessed as accumulation at G0/G1 phase at 1 uM after 24 hrs by propidium iodide/RNase A staining based FACSCalibur flow cytometry analysis (reference value: 72.17 +/- 1.0 %); type: functional

Molecule `COc1cccc2c1N(CCCn1c[n+](Cc3ccc(C)cc3)c3cc(C)c(C)cc31)C[C@@H]1Cc3ccc(Br)cc3[C@H]21.[Br-]` has an Activity [1] of 14.6%, a viability at 2 µM [2] of 77.7% and an Activity [3] of 8.66%. For the same molecule, the Activity [4] was 0.157%, the pIC50 [5] was 6.17 and the viability at 8 µM [6] was 5.16%. The Activity [7] was 0.314%, the Activity [8] was 7.64% and the Activity [9] was 80.32%.
